Source: ChEMBL document CHEMBL4038284, “Synthesis of novel quinoline-based 4,5-dihydro-1H-pyrazoles as potential anticancer, antifungal, antibacterial and antiprotozoal agents” (Eur J Med Chem, 2017)
≈ marks a conversion by molar mass, not a printed value.

Legend:
Candida albicans [1] = experiment: Growth inhibition of Candida albicans ATCC 10231 at 3.4 ug/ml incubated for 48 hrs under dark condition by broth microdilution method relative to control; assay type: functional; settings: ATCC 10231, 48 h, read-out: GI
Plasmodium falciparum = experiment: Antiplasmodial activity against chloroquine-sensitive Plasmodium falciparum 3D7 assessed as reduction in parasitic LDH activity after 48 hrs by Malstat reagent based […] method; assay type: functional; settings: 3D7, 48 h
How it was run: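 Unsynchronized P. falciparum 3D7 at 0.5% parasitemia and 1% hematocrit in RPMI with 3% Albumax II. Exposed to 100, 25, 6.25 and 1.56 µg/mL for 48 h at 37 °C under 90% N2/5% CO2/5% O2. After three freeze-thaw cycles, LDH measured with Malstat and NBT/PES, 1 h in the dark, read at 650 nm. IC50 by Probit; triplicate, ≥2 experiments.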

U-937 = experiment: Cytotoxicity against human U937 cells after 72 hrs by MTT assay; assay type: cell-based; settings: u-937, 72 h
How it was run: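 Exponentially growing U-937 at 1 × 10^5 cells/mL in RPMI-1640 with 10% FBS were exposed to 200, 50, 12.5 and 3.125 µg/mL for 72 h at 37 °C, 5% CO2. MTT for 3 h, stopped with isopropanol/SDS, formazan read at 570 nm, blank-corrected. LC50 by Probit from % viability against untreated cells. Triplicate, at least two independent experiments.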

Candida albicans [2] = experiment: Growth inhibition of Candida albicans ATCC 10231 at 15.62 ug/ml incubated for 48 hrs under dark condition by broth microdilution method relative to control; assay type: functional; settings: ATCC 10231, 48 h, read-out: GI
How it was run: (§1)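 CLSI M27-A3 broth microdilution in RPMI-1640, DMSO ≤1%. Inoculum 1-5 × 10^3 CFU/mL. Incubated 48 h at 30 °C, dark. % inhibition = 100 − (OD405 test − sterility control)/(OD405 growth control − sterility control), with growth and sterility control wells. Triplicate.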

Cryptococcus neoformans [3] = experiment: Antifungal activity against Cryptococcus neoformans ATCC 32264 incubated for 48 hrs under dark condition by broth microdilution method; assay type: functional; settings: ATCC 32264, 48 h
How it was run: (§2)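 CLSI M27-A3 broth microdilution in RPMI-1640, DMSO ≤1%, compounds at 250-0.98 µg/mL final. Inoculum 1-5 × 10^3 CFU/mL. Incubated 48 h at 30 °C in a moist dark chamber, read at OD405. MIC80 and MIC50 taken from % inhibition dose-response curves (mean ± SEM, triplicate). Amphotericin B was the positive control.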

Candida albicans [4] = experiment: Growth inhibition of Candida albicans ATCC 10231 at 250 ug/ml incubated for 48 hrs under dark condition by broth microdilution method relative to control; assay type: functional; settings: ATCC 10231, 48 h, read-out: GI; how it was run: as §1
Candida albicans [5] = experiment: Growth inhibition of Candida albicans ATCC 10231 at 125 ug/ml incubated for 48 hrs under dark condition by broth microdilution method relative to control; assay type: functional; settings: ATCC 10231, 48 h, read-out: GI; how it was run: as §1
Staphylococcus aureus [6] = experiment: Antibacterial activity against vancomycin-intermediate Staphylococcus aureus after 24 hrs by resazurin dye based microdilution assay; assay type: functional
How it was run: (§3)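 MIC taken as the lowest concentration giving visible inhibition and/or by resazurin (1 mg/mL). Gentamicin was the control. Run in duplicate, repeated at least three times.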

Cryptococcus neoformans [7] = experiment: Growth inhibition of Cryptococcus neoformans ATCC 32264 at 15.62 ug/ml incubated for 48 hrs under dark condition by broth microdilution method relative to control; assay type: functional; settings: ATCC 32264, 48 h, read-out: GI; how it was run: as §1
Cryptococcus neoformans [8] = experiment: Growth inhibition of Cryptococcus neoformans ATCC 32264 at 3.4 ug/ml incubated for 48 hrs under dark condition by broth microdilution method relative to control; assay type: functional; settings: ATCC 32264, 48 h, read-out: GI
Cryptococcus neoformans [9] = experiment: Growth inhibition of Cryptococcus neoformans ATCC 32264 at 31.25 ug/ml incubated for 48 hrs under dark condition by broth microdilution method relative to control; assay type: functional; settings: ATCC 32264, 48 h, read-out: GI; how it was run: as §1
Candida albicans [10] = experiment: Antifungal activity against Candida albicans ATCC 10231 incubated for 48 hrs under dark condition by broth microdilution method; assay type: functional; settings: ATCC 10231, 48 h; how it was run: as §2
Escherichia coli = experiment: Antibacterial activity against Escherichia coli ATCC 25922 after 24 hrs by resazurin dye based microdilution assay; assay type: functional; settings: ATCC 25922, 24 h; how it was run: as §3
Leishmania panamensis = experiment: Antileshmanial activity against EpiR/GFP fused Leishmania panamensis MHOM/CO/87/UA140 intracellular amastigotes infected in human […] cells after 72 hrs by flow cytometric method; assay type: functional, cell-based; settings: MHOM/CO/87/UA140, 72 h
How it was run: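 PMA-treated U-937 cells (3 × 10^5 cells/mL) infected with stationary-phase GFP L. panamensis promastigotes (15:1), 3 h at 34 °C, then washed. After 24 h, compounds added at 50, 12.5, 3.125 and 0.78 µg/mL for 72 h at 37 °C. EC50 by Probit; triplicate, two experiments.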

Candida albicans [11] = experiment: Growth inhibition of Candida albicans ATCC 10231 at 62.5 ug/ml incubated for 48 hrs under dark condition by broth microdilution method relative to control; assay type: functional; settings: ATCC 10231, 48 h, read-out: GI; how it was run: as §1
Cryptococcus neoformans [12] = experiment: Growth inhibition of Cryptococcus neoformans ATCC 32264 at 7.8 ug/ml incubated for 48 hrs under dark condition by broth microdilution method relative to control; assay type: functional; settings: ATCC 32264, 48 h, read-out: GI; how it was run: as §1
Staphylococcus aureus [13] = experiment: Antibacterial activity against methicillin-resistant Staphylococcus aureus ATCC 43300 after 24 hrs by resazurin dye based microdilution assay; assay type: functional; settings: ATCC 43300, 24 h
How it was run: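 Broth microdilution in Mueller Hinton broth, inoculum 5 × 10^5 – 8 × 10^5. Compound stocks diluted in MHB with 5% DMSO and 0.1% Tween 80. Incubation 24 h at 35-37 °C. MIC is the lowest concentration with visible growth inhibition and/or by resazurin (1 mg/mL) read-out. Gentamicin as control. Run in duplicate, replicated at least three times.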

Trypanosoma cruzi = experiment: Antitrypanosomal activity against Trypanosoma cruzi Tulahuen intracellular amastigote harboring LacZ infected in human U937 cells after 72 hrs by CPRG/Nonidet reagent based spectrophotometric method; assay type: functional, cell-based; settings: U-937, 72 h
How it was run: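 U-937 cells at 2.5 × 10^5 cells/mL in RPMI-1640 with 10% serum and 0.1 µg/mL PMA were infected with β-galactosidase-transfected Tulahuen epimastigotes at 5 parasites per cell. Infected cells were exposed to 50, 12.5, 3.125 and 0.78 µg/mL for 72 h. CPRG (100 uM) and 0.1% Nonidet P-40 were added for 3 h, read at 570 nm. EC50 by Probit. Triplicate, at least two experiments; benznidazole as reference.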

Klebsiella pneumoniae [14] = experiment: Antibacterial activity against carbapenemase positive Klebsiella pneumoniae BAA 1705 after 24 hrs by resazurin dye based microdilution assay; assay type: functional; settings: BAA 1705, 24 h; how it was run: as §3
Klebsiella pneumoniae [15] = experiment: Antibacterial activity against ESBL positive Klebsiella pneumoniae ATCC 700603 after 24 hrs by resazurin dye based microdilution assay; assay type: functional; settings: Klebsiella pneumoniae, 700603, 24 h; how it was run: as §3
Neisseria gonorrhoeae = experiment: Antibacterial activity against beta lactamase positive Neisseria gonorrhoeae ATCC 31426 by oxidase test; assay type: functional
How it was run: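 Agar dilution MIC on GC agar with 1% isovitalex containing increasing compound concentrations. Plates inoculated with about 1×10^4 CFU (5 µL). MIC is the lowest concentration that inhibited growth, with growth confirmed by oxidase test. Run in duplicate, repeated at least three times.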

Staphylococcus aureus [16] = experiment: Antibacterial activity against methicillin-sensitive Staphylococcus aureus ATCC 25923 after 24 hrs by resazurin dye based microdilution assay; assay type: functional; settings: ATCC 25923, 24 h; how it was run: as §3
Cryptococcus neoformans [17] = experiment: Growth inhibition of Cryptococcus neoformans ATCC 32264 at 125 ug/ml incubated for 48 hrs under dark condition by broth microdilution method relative to control; assay type: functional; settings: ATCC 32264, 48 h, read-out: GI; how it was run: as §1
Cryptococcus neoformans [18] = experiment: Growth inhibition of Cryptococcus neoformans ATCC 32264 at 250 ug/ml incubated for 48 hrs under dark condition by broth microdilution method relative to control; assay type: functional; settings: ATCC 32264, 48 h, read-out: GI; how it was run: as §1
Candida albicans [19] = experiment: Growth inhibition of Candida albicans ATCC 10231 at 7.8 ug/ml incubated for 48 hrs under dark condition by broth microdilution method relative to control; assay type: functional; settings: ATCC 10231, 48 h, read-out: GI; how it was run: as §1
Cryptococcus neoformans [20] = experiment: Growth inhibition of Cryptococcus neoformans ATCC 32264 at 62.5 ug/ml incubated for 48 hrs under dark condition by broth microdilution method relative to control; assay type: functional; settings: ATCC 32264, 48 h, read-out: GI; how it was run: as §1
Pseudomonas aeruginosa = experiment: Antibacterial activity against Pseudomonas aeruginosa ATCC 27853 after 24 hrs by resazurin dye based microdilution assay; assay type: functional; settings: ATCC 27853, 24 h; how it was run: as §3
Candida albicans [21] = experiment: Growth inhibition of Candida albicans ATCC 10231 at 31.25 ug/ml incubated for 48 hrs under dark condition by broth microdilution method relative to control; assay type: functional; settings: ATCC 10231, 48 h, read-out: GI; how it was run: as §1

| SMILES | EC50 (Plasmodium falciparum) [µg/mL] | LC50 (U-937) [µg/mL] | inhibition of growth at 15.62 µg/mL (Cryptococcus neoformans [7]) [%] | inhibition of growth at 3.4 µg/mL (Cryptococcus neoformans [8]) [%] | inhibition of growth at 31.25 µg/mL (Cryptococcus neoformans [9]) [%] | inhibition of growth at 7.8 µg/mL (Cryptococcus neoformans [12]) [%] | EC50 (Trypanosoma cruzi) [µg/mL] | inhibition of growth at 125 µg/mL (Cryptococcus neoformans [17]) [%] | inhibition of growth at 250 µg/mL (Cryptococcus neoformans [18]) [%] | inhibition of growth at 62.5 µg/mL (Cryptococcus neoformans [20]) [%] | also measured |
| --- | --- | --- | --- | --- | --- | --- | --- | --- | --- | --- | --- |
| O=C(/C=C/c1cccc(Nc2ccnc3cc(Cl)ccc23)c1)c1ccccc1 | 10.3 (≈ 26.7 µM) | 1.5 (≈ 3.9 µM) | 32.3 | 17.9 | 52.5 | 25.6 | > 0.8 | 89.5 | 100 | 80.8 | inhibition of growth at 3.4 µg/mL (Candida albicans [1]): 21.5%; inhibition of growth at 15.62 µg/mL (Candida albicans [2]): 27.7%; MIC50 (Cryptococcus neoformans [3]): 31.2 µg/mL (≈ 81.2 µM); MIC80 (Cryptococcus neoformans [3]): 62.5 µg/mL (≈ 162 µM); inhibition of growth at 250 µg/mL (Candida albicans [4]): 43.5%; inhibition of growth at 125 µg/mL (Candida albicans [5]): 36.7%; MIC (Staphylococcus aureus [6]): > 1000 µg/mL; MIC50 (Candida albicans [10]): ≥ 250 µg/mL; MIC80 (Candida albicans [10]): ≥ 250 µg/mL; MIC (Escherichia coli): > 1000 µg/mL; EC50 (Leishmania panamensis): 2.54 µg/mL (≈ 6.6 µM); inhibition of growth at 62.5 µg/mL (Candida albicans [11]): 36.2%; MIC (Staphylococcus aureus [13]): > 1000 µg/mL; MIC (Klebsiella pneumoniae [14]): > 1000 µg/mL; MIC (Klebsiella pneumoniae [15]): > 1000 µg/mL; MIC (Neisseria gonorrhoeae): > 1000 µg/mL; MIC (Staphylococcus aureus [16]): > 1000 µg/mL; inhibition of growth at 7.8 µg/mL (Candida albicans [19]): 25.2%; MIC (Pseudomonas aeruginosa): > 1000 µg/mL; inhibition of growth at 31.25 µg/mL (Candida albicans [21]): 31.7% |
| O=C(Cn1ccnc1[N+](=O)[O-])NCc1ccccc1 [BENZNIDAZOLE] |  | 180 (≈ 692 µM) |  |  |  |  | 10.7 (≈ 41.1 µM) |  |  |  |  |
| C[C@@H]1[C@H](O)[C@@H](C)/C=C/C=C/C=C/C=C/C=C/C=C/C=C/[C@H](O[C@@H]2O[C@H](C)[C@@H](O)[C@H](N)[C@@H]2O)C[C@@H]2O[C@](O)(C[C@@H](O)C[C@@H](O)[C@H](O)CC[C@@H](O)C[C@@H](O)CC(=O)O[C@H]1C)C[C@H](O)[C@H]2C(=O)O [AMPHOTERICIN B] |  | 36 (≈ 39 µM) | 100 | 100 | 100 | 100 |  | 100 | 100 | 100 |  |
| CCN(CC)CCCC(C)Nc1ccnc2cc(Cl)ccc12.O=P(O)(O)O.O=P(O)(O)O (stereo unspecified) [CHLOROQUINE PHOSPHATE] | 18.9 |  |  |  |  |  |  |  |  |  |  |
